Arr AP2 block – blocks beta-arrestin peptide binding to AP2 adaptin; inhibition, % at 10 µM; 0.31% of 340,000 active; FITC-arrestin peptide / GST-AP2 beads, flow cytometry; AP2 beta2 appendage carries R879A mutation;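 active = inhibition above a set limit, near 3 SD of compounds lacking own fluorescence, cut at about 54% in these data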;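 note: plate controls were DMSO wells for no effect and 5 µM unlabelled arrestin peptide for full effect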
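System: GST-AP2 R879A glutathione beads | Also added: FITC-arrestin peptide, 50 nM | Times: 12 min plus 1 h, RT | Signal: Bead flow cytometry, FITC channel | Buffer or medium: PBS with 0.05% Tween 20 and 0.1% BSA | Read-out basis: Percent drop in bead-associated FITC signal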
GalR3 antagonist – blocks the human galanin receptor 3; O60755; HEK293 GalR3-CNG cAMP membrane potential fluorescence; galR3 body fused to GalR1 C-terminus; inhibition, % at 3 µM; 0.44% of 360,000 active; AID 651719;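 active = inhibition above the screen-wide average plus 3 SD, cut at about 13% in these data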;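 note: forskolin and galanin both at EC90 stimulate the cells; cAMP rise reported by CNG channel membrane potential dye signal; 0% = forskolin plus galanin with DMSO and 100% = forskolin alone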
Target sequence (O60755 1-299 limits assumed): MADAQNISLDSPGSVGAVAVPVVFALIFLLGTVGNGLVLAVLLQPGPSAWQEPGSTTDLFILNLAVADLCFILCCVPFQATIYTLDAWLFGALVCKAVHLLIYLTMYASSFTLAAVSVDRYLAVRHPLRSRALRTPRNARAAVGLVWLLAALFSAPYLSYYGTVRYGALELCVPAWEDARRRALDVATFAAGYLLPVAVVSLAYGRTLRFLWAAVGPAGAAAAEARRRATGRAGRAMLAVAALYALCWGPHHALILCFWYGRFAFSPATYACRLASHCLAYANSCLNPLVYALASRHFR
GC-B act – GC-B (human) receptor activation. P20594. HEK293-GC-B cells, CNP EC30, cGMP TR-FRET; 0% at EC30 CNP, 100% saturating CNP. 0.11% of 370,000 active. activation, % at 10 µM;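 active = activation at 10 µM reaching about 35% in either raw or pattern-adjusted values, limit read from the data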
NPR1 activator – GC-A (human) enzyme activation; P16066; HEK293 GC-A cells, cGMP TR-FRET, EC30 ANP; 0% at EC30 ANP, 100% saturating ANP; activation, % at 10 µM; 0.14% of 370,000 active; AID 1671463; in the data active = activation above about 40%
GalR3 antag conf – confirmation of human galanin receptor 3 antagonists | shares compounds with GalR3 antagonist | HEK293 GalR3 CNG cAMP biosensor, membrane potential fluorescence; galR3 fused to GalR1 carboxy tail; challenged with forskolin and galanin at EC90 | inhibition, % at 3 µM | 59% of 1,600 active | AID 652245;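 active = inhibition above the primary screen's cutoff, the mean inhibition of all screened compounds plus 3 SD, cut at about 13% in these data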;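 note: 0% = forskolin plus galanin and 100% = forskolin alone with DMSO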
HEK-CNG parental – acts as nonspecific agonist in parental HEK-CNG cells; shares compounds with GalR3 antagonist; HEK293-CNG parental cells, cAMP membrane potential fluorescence; normalised: DMSO wells 0%, forskolin wells 100%; activation, % at 3 µM; 10% of 1,600 active; in the data active = activation above about 1.3%
An asterisk follows results filed as active; nt = not tested or not shown. This is a sample that favours compounds with a hit; in the whole collection about 0.94% have one here.

SMILES	Arr AP2 block	GalR3 antagonist	GC-B act	NPR1 activator	GalR3 antag conf	HEK-CNG parental
COc1ccc(C2c3c(-c4cc(Cl)c(C)cc4O)n[nH]c3C(=O)N2Cc2cccnc2)cc1OC (centres undefined)	0.6	63.7*	-24.5	-48.0	66.8*	0.7
COC(=O)[C@]12C[C@H](CC(=O)N3CCOCC3)C(=O)N(Cc3ccc4c(c3)OCO4)C1=C[C@H](COCc1ccccc1)O[C@@H]2C	nt	-6.0	9.9	0.4	nt	nt
O=C(OC12CCCN(C1)/C(=C/c1cccnc1)C2)c1ccc(F)cc1 (centres undefined)	nt	nt	-1.7	0.1	nt	nt
Cc1ccc(Cn2ncc(Cl)c(Cl)c2=O)cc1	-7.8	-4.7	-3.6	5.5	nt	nt
O=C1NC(=Nc2ccccc2)S/C1=C\c1cccnc1	7.8	2.2	-0.5	-5.9	nt	nt
COc1ccc(-c2ccc3oc(-c4ccc(OC)cc4)c(C#CCO)c3c2)cc1	5.5	95.0*	-2.3	-3.0	109.5*	-1.2
CC(C)C[C@H]1COc2cc(NCc3ccc(Cl)c(Cl)c3)ccc2S(=O)(=O)N1	nt	1.1	1.4	-4.9	nt	nt
Cc1ccc(NC(=O)c2ccccc2NS(=O)(=O)c2ccc(Cl)s2)cc1	28.7	16.7*	2.0	9.4	33.2*	0.6
CCN(CC)S(=O)(=O)c1ccc(N2CCCC2)c(NC(=O)Cc2cc(OC)c(OC)c(OC)c2)c1	27.9	19.4*	-3.5	1.6	2.5	-0.1
COC(=O)N1Cc2ccnnc2CC1c1ccccc1-c1ccc(F)cc1 (centres undefined)	nt	-6.9	-1.4	-0.2	nt	nt
O=C(COC(=O)c1n[nH]c2ccccc12)Nc1ccc(S(=O)(=O)N2CCCC2)cc1	0.2	104.1*	2.1	-0.5	110.5*	-0.7
CC(=O)NCCc1nc2ccccc2n1Cc1ccc(C)cc1	0.3	nt	4.5	2.9	4.7	0.2
O=C(N[C@H](C(=O)N1CCC[C@H]1C(=O)NC1CCCC1)C1CCCCC1)c1ccc(Cl)cc1Cl	nt	-8.1	0.9	3.5	nt	nt
CCn1cc(C(=O)NC2CCCc3c2cnn3-c2cccc(C)c2C)cn1 (centres undefined)	-12.4	97.0*	1.6	-1.3	113.9*	-0.5
Cc1cccc(-n2ncc3c2CCCC3NC(=O)c2ccncc2)c1C (centres undefined)	nt	89.7*	-1.5	1.1	110.7*	-0.5
CN(C)c1ccc(C(=O)NCC2CCN(C(=O)C(=O)c3cccs3)CC2)cc1	nt	-1.6	4.8	0.4	nt	nt
CC(C)(C)n1nc(C2CC2)c(Br)c1NC(=O)c1ccc(Cl)cc1	nt	-8.5	-2.4	0.8	nt	nt
O=C(O)C1CCC(C(=O)O)O1 (centres undefined)	29.8	-0.3	5.0	-5.4	nt	nt
CCN(CC)c1ccc(C=NNC(=O)c2cc(-c3ccc(C)c(C)c3)n[nH]2)c(O)c1	nt	nt	5.2	2.6	nt	nt
COc1cccc(-c2cc(C(=O)Nc3ccc(N(C)C(C)=O)cc3)c3cc(Br)ccc3n2)c1	11.4	18.8*	8.2	23.2	10.2	1.4*
Cc1ccc(C)c(SCC(=O)NC(=O)NC2CCCC2)c1	-3.2	-7.0	-0.1	1.2	nt	nt
Cc1oc(-c2ccccc2)cc1C(=O)Nc1cccc(/C=C\C(=O)O)c1	-3.2	70.9*	-3.5	-4.0	91.4*	0.2
CCOC(=O)[C@]12CCCC=C1N(Cc1ccc(OC)cc1)C(=O)[C@@H]2CC(=O)NCCCOC	nt	nt	3.1	4.7	nt	nt
CCNC(=O)N1CCN(c2ccc(N3CCN(Cc4ccccc4)[C@H](C)C3)c(C)c2)[C@H](C)C1	nt	-4.3	3.5	4.1	nt	nt
CC1CCCCN1S(=O)(=O)c1ccc(S(=O)(=O)N(Cc2ccccc2)Cc2ccco2)cc1 (centres undefined)	1.7	12.8*	6.6	0.6	11.0	-0.8
SMILES	Arr AP2 block	GalR3 antagonist	GC-B act	NPR1 activator	GalR3 antag conf	HEK-CNG parental
FC(F)(F)c1cccc(/C=N/NC(=S)NC2CCCCC2)c1	-4.4	89.7*	-5.2	-9.0	84.0*	2.5*
CCN(CC)S(=O)(=O)c1ccc(N2CCOCC2)c(NC(=O)COc2ccccc2)c1	-5.3	nt	4.7	3.2	12.9*	0.5
CCCCCCCCCn1ccc(=N)cc1	32.2	95.6*	1.8	1.7	109.5*	0.2
O=C(CNCc1ccc(F)cc1)Nc1ccccc1[N+](=O)[O-]	13.8	23.6*	-2.0	-2.2	10.4	-0.2
Cc1ccc(S(=O)(=O)NCCC(=O)N2CCCCCCC2)cc1C	4.6	-6.5	-0.2	-0.6	nt	nt
N#C/C(=C(/O)COc1ccc(Cl)cc1)c1nc2ccccc2s1	51.9	13.6*	5.0	1.3	2.0	1.3*
COc1ccc(Nc2nc(Cl)nc(NCCO)n2)cc1	12.6	19.6*	-1.2	-1.2	-1.1	0.1
Cc1ccc(N=C2NC(=O)/C(=C/c3cccnc3)S2)cc1C	-2.5	15.0*	-12.5	-6.5	3.9	0.5
CC(=O)Nc1ccc(S(=O)(=O)Oc2ccc(N3C(=O)C4CCCCC4C3=O)cc2)cc1 (centres undefined)	1.6	42.0*	-2.1	3.6	38.9*	-1.0
COc1ccc(-n2c(SCC(=O)Nc3ccccc3-c3ccccc3)nnc2-c2ccccc2)cc1	nt	nt	-16.4	-25.9	nt	nt
CCc1ccc(OCC(=O)Nc2ccc(-c3cc4ccccc4oc3=O)c(OC)c2)cc1	-0.5	26.0*	2.1	5.1	66.3*	0.4
COc1ccc(C2=Nn3c(nnc3-c3ccccc3OC)SC2)cc1OC	-1.6	38.3*	7.1	0.5	46.0*	1.5*
C#CC(C)OC(=O)C(C)NC(=O)c1ccccc1 (centres undefined)	-2.4	nt	2.9	3.3	13.9*	0.2
CC(=O)Nc1cccc(C(=O)/C=C/c2ccc(Br)cc2)c1	4.2	15.1*	-4.1	-12.2	30.2*	-0.4
O=C(NCCOc1ccccc1)c1n[nH]c(=O)c2ccccc12	3.8	20.4*	3.3	0.9	1.0	-0.2
CCOC(=O)c1csc(COc2ccc(OC)cc2)n1	-10.3	-2.2	3.1	0.2	nt	nt
COc1ccc(O)c(C(=O)c2cnc3nc4ccccc4n3c2)c1	10.4	22.0*	-1.3	-1.7	17.6*	0.9
CCOC(=O)N1CCN(C(=O)CSCc2ccc(Br)cc2)CC1	13.8	nt	2.5	1.9	1.9	0.2
CCOC(=O)[C@]12CCCC=C1N(CCCOC)C(=O)[C@@H]2CC(=O)NCC1CCCCC1	nt	nt	4.1	2.1	nt	nt
Cc1ccc(S(=O)(=O)N2CC3=C(c4ccccc4)CC4(C)C(=O)C(C)(C)CC4=C3C2)cc1 (centres undefined)	nt	-6.0	-1.9	-0.4	nt	nt
COC(=O)C1=C(C)N(Cc2ccccc2C(F)(F)F)C(=NCc2ccccc2C(F)(F)F)NC1c1ccc(F)cc1 (centres undefined)	nt	-2.1	-0.2	-6.1	nt	nt
O=C(Nc1ccccc1)Nc1cc([N+](=O)[O-])ccc1F	1.6	21.3*	6.1	2.4	-3.4	-0.9
